Data taken from ChEMBL document CHEMBL4351007, “Synthesis and biological evaluation of (1,2,4)triazole[4,3-a]pyridine derivatives as potential therapeutic agents for concanavalin A-induced hepatitis” (Eur J Med Chem, 2019).
Activity calls are given as the source filed them. The calls are words filed in the database; no cut-off is given here.

Experiments:
RAW264.7 [1] = assay: Antiinflammatory activity in mouse RAW264.7 cells assessed as LPS-induced nitric oxide level at 20 uM preincubated for 1 hr followed by LPS treatment and measured after 23 hrs by Griess reagent based assay (reference value: 96.06 to 102.81%); type: functional
Procedure, shortened: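 RAW264.7 cells seeded at 1 × 10^5/mL and left overnight. Compound (20 μM) added 1 h before LPS at 1 μg/mL, then 23 h more incubation. Nitrite in supernatant read with Griess reagent at 540 nm and expressed as NO relative to the LPS-only wells (%).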

L02 = assay: Cytotoxicity against human LO2 cells assessed as cell viability at 20 uM measured after 24 hrs by MTT assay; type: cell-based; conditions: l02, 24 h
Procedure, shortened: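 LO2 human liver cells (1.5–5 × 10^3 per well) seeded overnight, then exposed to compound for 24 h. MTT (5 mg/mL stock) added for 2–4 h at 37 °C. Formazan dissolved in DMSO and absorbance read at 570 nm. Three replicate experiments.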

RAW264.7 [2] = assay: Inhibition of MCP-1 mediated chemotaxis in mouse RAW264.7 cells at 20 uM measured after 3 hrs by light microscopic analysis relative to control; type: functional; conditions: for inhibition at 20 µM: RAW264.7, 3 h
Procedure, shortened: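 RAW264.7 cells serum-starved for 3 h, then placed in the upper Transwell chamber in 0.5% BSA medium with compound (20 μM) or DMSO. Lower chamber held 200 ng/mL MCP-1. After 3 h at 37 °C, migrated cells fixed, crystal violet-stained and counted in randomly chosen fields. Inhibitory rate = 1 − N1/(N1+N2); three chambers per condition.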

RAW264.7 [3] = assay: Antiinflammatory activity against mouse RAW264.7 assessed as decrease in Con-A induced TNF-alpha mRNA expression level at 1 uM measured after 22 hrs by RT-PCR analysis; type: functional, cell-based
Procedure, shortened: (§1)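 RAW264.7 macrophages (DMEM, 10% FBS, 37 °C, 5% CO2) pretreated with Con A for 2 h, then compound at 1 μM for a further 22 h. mRNA quantified by SYBR real-time PCR (95 °C 30 s; 40 cycles of 95 °C 5 s, 60 °C 20 s), normalized to GAPDH, run in triplicate; mean ± SD, n=5.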

Mus musculus [4] = assay: Antiinflammatory activity in mouse model of Con-A induced autoimmune hepatitis assessed as decrease in serum AST level at 100 mg/kg, ip measured after 12 hrs relative to control; type: functional; parameters: scale not given: the % may be the effect or the level left
Procedure, shortened: (§2)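 Female BALB/c mice, 6–8 weeks old, SPF housing. Con A 20 mg/kg given i.v., then compound 100 mg/kg i.p. in 40% PEG 400/60% saline; model group received vehicle. Killed at 12 h. Plasma ALT and AST measured on an automatic analyzer. Mean ± SD, n=5; ANOVA with Tukey's test.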

[5] = target: Transcription factor p65 (Mus musculus) (UniProt Q04207); assay: Inhibition of LPS-induced NF-kappaB p65 translocation in mouse RAW264.7 cells incubated for 22 hrs by DAPI staining based laser scanning confocal microscopic analysis; type: cell-based
Sequence of Transcription factor p65 (Mus musculus) (Q04207 whole entry): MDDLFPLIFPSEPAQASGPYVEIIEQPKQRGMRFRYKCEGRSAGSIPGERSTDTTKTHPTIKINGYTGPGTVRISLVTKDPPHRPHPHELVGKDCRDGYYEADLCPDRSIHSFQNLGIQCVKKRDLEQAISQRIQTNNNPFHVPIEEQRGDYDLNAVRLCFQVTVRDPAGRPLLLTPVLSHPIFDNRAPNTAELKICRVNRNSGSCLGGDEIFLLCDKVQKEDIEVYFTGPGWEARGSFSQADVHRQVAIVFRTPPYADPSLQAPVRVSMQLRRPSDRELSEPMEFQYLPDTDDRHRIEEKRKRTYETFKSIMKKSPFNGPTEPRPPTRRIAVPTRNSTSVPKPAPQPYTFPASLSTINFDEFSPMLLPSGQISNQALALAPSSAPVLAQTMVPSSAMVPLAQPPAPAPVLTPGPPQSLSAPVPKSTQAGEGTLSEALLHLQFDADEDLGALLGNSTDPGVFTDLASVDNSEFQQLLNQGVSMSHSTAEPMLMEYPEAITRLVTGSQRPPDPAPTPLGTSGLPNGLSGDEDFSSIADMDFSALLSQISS
Procedure, shortened: (§3)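 RAW264.7 cells (2×10^4/well) seeded overnight and stimulated for 2 h with Con A (0.6 μM) or LPS (1 μg/mL), then compound at various concentrations for 22 h. Cells fixed in paraformaldehyde, permeabilized with Triton X-100 and blocked in BSA. Stained with anti-p65 and FITC secondary antibody, nuclei with DAPI; imaged by confocal microscopy.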

Mus musculus [6] = organism: Mus musculus; assay: Hepatoprotective activity in mouse model of Con-A induced autoimmune hepatitis assessed as reduction in Con-A induced F4/80-positive cells infiltration by […] microscopic analysis; type: functional, organism-based
Procedure, shortened: (§4)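 Livers collected 12 h after Con A 20 mg/kg i.v. plus compound 100 mg/kg i.p. Tissue formalin-fixed, paraffin-embedded and cut into 4–5 μm sections. Sections stained with H&E for light microscopy; further sections immunostained for CD4, CD11b and F4/80 and imaged by fluorescence microscopy.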

Mus musculus [7] = organism: Mus musculus; assay: Hepatoprotective activity in mouse model of Con-A induced autoimmune hepatitis assessed as decrease in necrosis of hepatocytes by H and E staining based […] microscopic analysis; type: functional, organism-based; procedure, shortened: as §4
Mus musculus [8] = organism: Mus musculus; assay: Hepatoprotective activity in mouse model of Con-A induced autoimmune hepatitis assessed as reduction in Con-A induced CD11b-positive cells infiltration by […] microscopic analysis; type: functional, organism-based; procedure, shortened: as §4
[9] = target: Transcription factor p65 (Mus musculus) (UniProt Q04207); assay: Inhibition of Con A-induced NF-kappaB p65 translocation in mouse RAW264.7 cells incubated for 22 hrs by DAPI staining based laser scanning confocal microscopic analysis; type: cell-based; procedure, shortened: as §3
RAW264.7 [10] = assay: Antiinflammatory activity against mouse RAW264.7 assessed as decrease in Con-A induced INF-gamma mRNA expression level at 1 uM measured after 22 hrs by RT-PCR analysis; type: functional, cell-based; procedure, shortened: as §1
RAW264.7 [11] = assay: Antiinflammatory activity against mouse RAW264.7 assessed as decrease in Con-A induced […] IL-10 expression level at 1 uM measured after 22 hrs by RT-PCR analysis; type: functional, cell-based; procedure, shortened: as §1
Mus musculus [12] = assay: Antiinflammatory activity in mouse model of Con-A induced autoimmune hepatitis assessed as of MDSC accumulation at 100 mg/kg by flow cytometry analysis (reference value: 11.31%); type: functional
Procedure, shortened: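 Female BALB/c mice given Con A 20 mg/kg i.v. plus compound 100 mg/kg i.p. (PEG 400/saline vehicle), livers taken at 12 h. Liver single-cell suspensions prepared by mechanical disruption and 1 mg/mL collagenase I digestion, with red cells lysed. 1×10^6 cells stained for CD11b and Gr-1; MDSC percentage determined by flow cytometry.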

Mus musculus [13] = assay: Antiinflammatory activity in mouse model of Con-A induced autoimmune hepatitis assessed as decrease in serum ALT level at 100 mg/kg, ip measured after 12 hrs relative to control; type: functional; parameters: scale not given: the % may be the effect or the level left; procedure, shortened: as §2
RAW264.7 [14] = assay: Antiinflammatory activity against mouse RAW264.7 assessed as decrease in Con-A induced IL-6 mRNA expression level at 1 uM measured after 22 hrs by RT-PCR analysis; type: functional, cell-based; procedure, shortened: as §1
Mus musculus [15] = organism: Mus musculus; assay: Hepatoprotective activity in mouse model of Con-A induced autoimmune hepatitis assessed as reduction in Con-A induced CD4-positive cells infiltration by […] microscopic analysis; type: functional, organism-based; procedure, shortened: as §4

| SMILES | Activity (RAW264.7 [1]) [%] | Activity (L02) | also measured |
| --- | --- | --- | --- |
| CCS(=O)(=O)Nc1cc(-c2ccccc2Cl)cn2c(C)nnc12 | 152.42 | Non-Toxic |  |
| CCS(=O)(=O)Nc1cc(-c2cc(Cl)ccc2OCc2ccccc2)cn2c(C)nnc12 | 26.01 | Non-Toxic | inhibition (RAW264.7 [2]): Active |
| COc1ncccc1-c1cc(NC(C)=O)c2nnc(C)n2c1 | 54.04 | Non-Toxic |  |
| CCOc1cc(F)ccc1-c1cc(NC(=O)C2CCCCC2)c2nnc(C)n2c1 | 37.8 | Non-Toxic | inhibition (RAW264.7 [2]): Active |
| CCCOc1ccc(Cl)cc1-c1cc(NC(=O)c2ccccc2F)c2nnc(C)n2c1 | 77.73 | Non-Toxic |  |
| CCOc1cc(F)ccc1-c1cc(NS(=O)(=O)CC)c2nnc(C)n2c1 | 34.85 | Non-Toxic |  |
| O=C1NC(=O)/C(=C/c2ccc3nccnc3c2)S1 |  |  | inhibition at 20 µM (RAW264.7 [2]): 40.5% |
| CC(=O)Nc1cc(-c2ccc(CN3CCOCC3)cc2)cn2c(C)nnc12 | 42.4 | Non-Toxic |  |
| CCCOc1ccc(Cl)cc1-c1cc(NC(C)=O)c2nnc(C)n2c1 | 49.05 | Non-Toxic |  |
| CCS(=O)(=O)Nc1cc(-c2ccccc2)cn2c(C)nnc12 | 44.44 | Non-Toxic |  |
| COc1ccc(F)cc1-c1cc(NC(=O)c2c(F)cccc2F)c2nnc(C)n2c1 | 61.96 | Non-Toxic |  |
| CC(=O)Nc1cc(-c2ccccc2Cl)cn2c(C)nnc12 | 48.41 | Non-Toxic |  |
| COc1ccc(C)cc1-c1cc(NC(C)=O)c2nnc(C)n2c1 | 58.83 | Non-Toxic |  |
| CC(=O)Nc1cc(-c2ccccc2)cn2c(C)nnc12 | 44.71 | Non-Toxic |  |
| CCS(=O)(=O)Nc1cc(-c2cc(C)ccc2OC)cn2c(C)nnc12 | 45.48 | Non-Toxic |  |
| CC(=O)Nc1cc(-c2ccccc2C(F)(F)F)cn2c(C)nnc12 | 42.36 | Non-Toxic |  |
| CCS(=O)(=O)Nc1cc(-c2cccc(C(F)(F)F)c2)cn2c(C)nnc12 | 27.18 | Non-Toxic |  |
| CCS(=O)(=O)Nc1cc(-c2cccnc2OC)cn2c(C)nnc12 | 49.93 | Non-Toxic |  |

| SMILES | Activity (RAW264.7 [1]) [%] | Activity (L02) | also measured |
| --- | --- | --- | --- |
| CCOc1ccc(C)cc1-c1cc(NC(C)=O)c2nnc(C)n2c1 | 32.07 | Non-Toxic |  |
| COc1cccc(-c2cc(NC(C)=O)c3nnc(C)n3c2)c1 | 55.3 | Non-Toxic |  |
| CCS(=O)(=O)Nc1cc(-c2ccccc2OCc2ccccc2)cn2c(C)nnc12 | 72.57 | Non-Toxic |  |
| CCS(=O)(=O)Nc1cc(-c2ccccc2-c2ccccc2)cn2c(C)nnc12 | 62.68 | Non-Toxic |  |
| CC(=O)Nc1cc(-c2cc(Cl)ccc2OCc2ccccc2)cn2c(C)nnc12 | 27.05 | Non-Toxic |  |
| CC(=O)Nc1cc(-c2cccc(OC(F)(F)F)c2)cn2c(C)nnc12 | 49.52 | Non-Toxic |  |
| CCS(=O)(=O)Nc1cccc(-c2cc([N+](=O)[O-])c3nnc(C)n3c2)c1 | 26.74 | Non-Toxic |  |
| CCS(=O)(=O)Nc1cc(-c2ccccc2C(F)(F)F)cn2c(C)nnc12 | 58.67 | Non-Toxic |  |
| Cc1nnc2c(NC(=O)c3cccc(C(F)(F)F)c3)cc(-c3ccc(Cl)cc3)cn12 | 30.98 | Non-Toxic |  |
| COc1ccc(F)cc1-c1cc(NC(=O)c2ccc(OCc3ccccc3)cc2Cl)c2nnc(C)n2c1 | 32.06 | Non-Toxic |  |
| CCOc1ccc(C(=O)Nc2cc(-c3cc(F)ccc3OC)cn3c(C)nnc23)cc1 | 28.01 | Non-Toxic | inhibition at 20 µM (RAW264.7 [2]): 52.6%; Activity (RAW264.7 [3]): Active; Activity (Mus musculus [4]): 52.52%; inhibition [5]: Dose-dependent effect; Activity (Mus musculus [6]): Active; Activity (Mus musculus [7]): Active; Activity (Mus musculus [8]): Active; Activity [9]: Dose-dependent effect; Activity (RAW264.7 [10]): Active; Activity (RAW264.7 [11]): Active; Activity (Mus musculus [12]): 8.39%; Activity (Mus musculus [13]): 65.39%; Activity (RAW264.7 [14]): Active; Activity (Mus musculus [15]): Active |
| CCS(=O)(=O)Nc1cccc(-c2cc(NS(=O)(=O)CC)c3nnc(C)n3c2)c1 | 41.19 | Non-Toxic |  |
| CCOc1cc(F)ccc1-c1cc(NC(C)=O)c2nnc(C)n2c1 | 65.85 | Non-Toxic |  |
| COc1ncccc1-c1cc(NC(=O)C2CCCCC2)c2nnc(C)n2c1 | 49.99 | Non-Toxic |  |
| CC(=O)Nc1cc(-c2ccccc2F)cn2c(C)nnc12 | 83.06 | Non-Toxic |  |
| CCS(=O)(=O)Nc1cccc(-c2cc(NC(C)=O)c3nnc(C)n3c2)c1 | 64.96 | Non-Toxic |  |
| Cc1nnc2c(NC(=O)c3ccc(F)cc3)cc(-c3ccc(Cl)cc3)cn12 | 42.88 | Non-Toxic |  |
| CC(=O)Nc1cc(-c2ccccc2-c2ccccc2)cn2c(C)nnc12 | 49.03 | Non-Toxic |  |
